Test [1] deals with GABA-A receptor; anion channel. The experiment in a line: Displacement of [3H]flunitrazepam from GABA-A Benzodiazepine receptor of rat brain cortical membranes. It counts as cell membranes, Membrane. The essentials:
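Rat cerebral cortex homogenized in 50 mM Tris-citrate, pH 7.4, and washed by centrifugation (20000g). […] Nonspecific binding with 10 μM Ro15-1788. Ended by vacuum filtration. IC50 estimated from at least six inhibitor concentrations; mean ± SEM of at least three determinations.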
Background: In a radioligand displacement assay an active substance lowers the binding of a labelled ligand.

Test [2] addresses GABA-A receptor; alpha-6/beta-3/gamma-2 (Homo sapiens, UniProt P18507+P28472+Q16445). The test can be described thus: Binding affinity measured using LtK- cell membranes expressing Gamma-aminobutyric acid A receptor alpha-6-beta-3-gamma-2. The essentials: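 Ltk- cells expressing human α6β3γ2, scraped into PBS and resuspended in 10 mM KH2PO4/100 mM KCl pH 7.4. 1 h at 4 °C to equilibrium, filtration, scintillation counting.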

In test [3] the target is T1, GABA-A receptor; alpha-5/beta-3/gamma-2 (Homo sapiens, UniProt P18507+P28472+P31644).
T1 sequence (P18507 whole entry): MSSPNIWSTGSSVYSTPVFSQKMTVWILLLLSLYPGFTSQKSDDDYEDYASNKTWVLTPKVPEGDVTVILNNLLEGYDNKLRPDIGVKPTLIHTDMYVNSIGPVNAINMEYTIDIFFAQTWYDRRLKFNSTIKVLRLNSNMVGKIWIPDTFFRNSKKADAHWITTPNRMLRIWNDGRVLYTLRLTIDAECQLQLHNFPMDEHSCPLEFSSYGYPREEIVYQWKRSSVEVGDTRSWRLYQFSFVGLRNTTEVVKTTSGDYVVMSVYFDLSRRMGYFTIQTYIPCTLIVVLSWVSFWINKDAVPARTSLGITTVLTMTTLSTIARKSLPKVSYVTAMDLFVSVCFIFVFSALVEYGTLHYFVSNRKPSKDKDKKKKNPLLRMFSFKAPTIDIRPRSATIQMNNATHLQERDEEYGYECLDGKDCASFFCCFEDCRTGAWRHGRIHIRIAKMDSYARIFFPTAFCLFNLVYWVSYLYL
T1 sequence (P28472 whole entry): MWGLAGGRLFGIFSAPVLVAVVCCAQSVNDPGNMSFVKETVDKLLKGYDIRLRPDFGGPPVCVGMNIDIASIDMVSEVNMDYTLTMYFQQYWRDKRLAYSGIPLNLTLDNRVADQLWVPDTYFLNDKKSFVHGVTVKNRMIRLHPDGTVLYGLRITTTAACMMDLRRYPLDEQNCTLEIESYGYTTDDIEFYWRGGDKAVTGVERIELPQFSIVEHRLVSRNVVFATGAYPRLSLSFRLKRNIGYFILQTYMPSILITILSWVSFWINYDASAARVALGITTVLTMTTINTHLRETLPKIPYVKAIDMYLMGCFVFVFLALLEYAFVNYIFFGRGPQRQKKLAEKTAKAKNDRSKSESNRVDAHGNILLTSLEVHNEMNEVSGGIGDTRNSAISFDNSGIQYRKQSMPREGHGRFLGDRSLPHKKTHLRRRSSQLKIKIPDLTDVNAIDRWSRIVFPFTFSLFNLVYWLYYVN
T1 sequence (P31644 whole entry): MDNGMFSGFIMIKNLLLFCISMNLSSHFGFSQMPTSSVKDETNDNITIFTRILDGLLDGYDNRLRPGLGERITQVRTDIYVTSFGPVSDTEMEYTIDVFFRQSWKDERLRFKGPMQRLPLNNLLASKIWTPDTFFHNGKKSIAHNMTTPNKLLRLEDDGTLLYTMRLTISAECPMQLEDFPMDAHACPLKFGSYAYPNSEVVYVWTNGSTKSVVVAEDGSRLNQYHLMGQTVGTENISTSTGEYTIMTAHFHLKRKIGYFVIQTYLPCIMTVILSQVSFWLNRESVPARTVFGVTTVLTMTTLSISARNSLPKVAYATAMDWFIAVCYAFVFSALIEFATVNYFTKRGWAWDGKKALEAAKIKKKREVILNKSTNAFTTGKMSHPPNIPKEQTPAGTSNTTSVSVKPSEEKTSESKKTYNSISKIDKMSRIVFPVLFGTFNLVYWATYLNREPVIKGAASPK
The test can be described thus: Binding affinity measured using LtK- cell membranes expressing Gamma-aminobutyric acid A receptor alpha-5-beta-3-gamma-2.

The target of test [4] is T2, GABA-A receptor; alpha-1/beta-3/gamma-2 (Homo sapiens, UniProt P14867+P18507+P28472).
T2 sequence (P14867 whole entry): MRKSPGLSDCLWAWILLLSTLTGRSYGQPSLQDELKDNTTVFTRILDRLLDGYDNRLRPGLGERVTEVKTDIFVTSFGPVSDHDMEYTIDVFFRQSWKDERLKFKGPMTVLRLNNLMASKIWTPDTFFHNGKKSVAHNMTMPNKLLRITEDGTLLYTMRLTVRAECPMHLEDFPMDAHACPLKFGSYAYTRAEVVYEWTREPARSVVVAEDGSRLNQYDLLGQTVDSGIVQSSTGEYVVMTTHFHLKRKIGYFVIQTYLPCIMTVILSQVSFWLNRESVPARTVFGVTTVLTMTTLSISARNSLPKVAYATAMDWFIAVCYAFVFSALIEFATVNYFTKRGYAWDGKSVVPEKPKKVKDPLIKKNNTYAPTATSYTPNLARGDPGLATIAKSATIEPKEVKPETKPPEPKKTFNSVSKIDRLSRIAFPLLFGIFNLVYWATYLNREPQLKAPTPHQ
T2 sequence (P18507 whole entry): T1 sequence (P18507 whole entry)
T2 sequence (P28472 whole entry): T1 sequence (P28472 whole entry)
The test can be described thus: Binding affinity measured using LtK- cell membranes expressing GABA alpha-1-beta-3-gamma-2 receptor.

For test [5], the target named is T3, GABA-A receptor; alpha-3/beta-3/gamma-2 (Homo sapiens, UniProt P18507+P28472+P34903).
T3 sequence (P18507 whole entry): T1 sequence (P18507 whole entry)
T3 sequence (P28472 whole entry): T1 sequence (P28472 whole entry)
T3 sequence (P34903 whole entry): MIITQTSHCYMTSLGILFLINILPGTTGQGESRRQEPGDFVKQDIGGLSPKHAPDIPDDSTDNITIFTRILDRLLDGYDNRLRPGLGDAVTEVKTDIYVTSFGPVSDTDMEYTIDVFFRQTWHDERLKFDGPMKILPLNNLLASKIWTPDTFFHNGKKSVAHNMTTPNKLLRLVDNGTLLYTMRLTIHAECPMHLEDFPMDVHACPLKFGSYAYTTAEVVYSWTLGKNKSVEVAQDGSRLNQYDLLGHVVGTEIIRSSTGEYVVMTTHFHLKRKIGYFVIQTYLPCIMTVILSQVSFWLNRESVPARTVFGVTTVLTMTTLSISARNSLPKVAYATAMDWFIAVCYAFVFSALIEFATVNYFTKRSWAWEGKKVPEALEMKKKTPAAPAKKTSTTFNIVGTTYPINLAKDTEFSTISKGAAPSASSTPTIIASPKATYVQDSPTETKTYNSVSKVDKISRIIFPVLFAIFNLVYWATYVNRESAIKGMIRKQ
The experiment in a line: Binding affinity measured using LtK- cell membranes expressing GABA alpha-3-beta-3-gamma-2 receptor.

For test [6], the target named is T4, GABA-A receptor; alpha-2/beta-3/gamma-2 (Homo sapiens, UniProt P18507+P28472+P47869).
T4 sequence (P18507 whole entry): T1 sequence (P18507 whole entry)
T4 sequence (P28472 whole entry): T1 sequence (P28472 whole entry)
T4 sequence (P47869 whole entry): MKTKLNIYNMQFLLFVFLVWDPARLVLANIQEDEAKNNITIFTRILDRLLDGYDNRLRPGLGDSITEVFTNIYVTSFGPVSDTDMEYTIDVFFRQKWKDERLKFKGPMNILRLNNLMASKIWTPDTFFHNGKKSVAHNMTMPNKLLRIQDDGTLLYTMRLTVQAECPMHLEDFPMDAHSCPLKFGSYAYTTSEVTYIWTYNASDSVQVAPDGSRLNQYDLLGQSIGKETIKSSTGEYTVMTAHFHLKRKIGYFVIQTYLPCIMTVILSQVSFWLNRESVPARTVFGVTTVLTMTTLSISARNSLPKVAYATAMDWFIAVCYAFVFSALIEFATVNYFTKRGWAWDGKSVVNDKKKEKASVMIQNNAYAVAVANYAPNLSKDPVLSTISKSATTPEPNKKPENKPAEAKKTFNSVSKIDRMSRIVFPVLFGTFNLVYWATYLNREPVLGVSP
The test can be described thus: Binding affinity measured using LtK- cell membranes expressing GABA alpha-2-beta-3-gamma-2 receptor.

For test [7], the target named is T4, GABA-A receptor; alpha-2/beta-3/gamma-2. The experiment in a line: Binding affinity for GABA-A alpha-2-beta-3-gamma-2 receptor expressed in L(tk-) cells. Format: cell-based. In outline:
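Competition binding on Ltk- cells expressing human α2β3γ2 GABAA receptors. Cells were scraped into PBS, centrifuged at 3000g and resuspended in phosphate buffer (10 mM KH2PO4, 100 mM KCl, pH 7.4 at 4 °C). Radioligand was [3H]Ro15-1788 at 1–2 nM, with test compound at 10^-9–10^-5 M. Nonspecific binding was defined by 10^-5 M diazepam. Incubation ran 1 h at 4 °C to equilibrium, followed by filtration and scintillation counting.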

Test [8] has as its target T1, GABA-A receptor; alpha-5/beta-3/gamma-2. The test can be described thus: Binding affinity for GABA-A alpha-5-beta-3-gamma-2 receptor expressed in L (tk-) cells. It counts as cell-based. The essentials:
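Competition binding against [3H]Ro15-1788 (1-2 nM final) on human GABAA receptors expressed in Ltk- cells, scraped into PBS and resuspended in 10 mM KH2PO4/100 mM KCl pH 7.4. Incubated to equilibrium 1 h at 4 °C, filtered, scintillation counted.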

The structures appear in SMILES notation.

What is called IC50 is the point on the concentration scale where inhibition reaches its midpoint. The Ki is a dissociation constant, usually derived from enzyme kinetics or from competition with a known ligand. Low readings indicate tighter binding, high ones weaker binding.

Sequence of GABA-A receptor; alpha-6/beta-3/gamma-2 (Q16445 whole entry, one chain of several): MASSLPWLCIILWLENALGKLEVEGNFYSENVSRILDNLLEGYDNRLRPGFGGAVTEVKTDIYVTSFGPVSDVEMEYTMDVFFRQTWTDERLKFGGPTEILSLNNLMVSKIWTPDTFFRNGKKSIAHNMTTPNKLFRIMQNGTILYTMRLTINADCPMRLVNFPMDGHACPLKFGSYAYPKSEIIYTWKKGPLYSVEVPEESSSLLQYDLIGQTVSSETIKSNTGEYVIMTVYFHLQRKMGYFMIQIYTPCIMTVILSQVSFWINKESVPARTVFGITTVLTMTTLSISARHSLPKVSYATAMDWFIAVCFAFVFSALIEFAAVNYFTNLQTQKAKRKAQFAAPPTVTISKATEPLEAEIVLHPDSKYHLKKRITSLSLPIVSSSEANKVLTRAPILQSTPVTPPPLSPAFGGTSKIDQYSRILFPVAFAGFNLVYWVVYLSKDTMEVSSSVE

Compound `CCCCCCCCOc1ccc2c(c1)c1c(COC)c(C(=O)OCC)ncc1n2C` had a concentration for half-maximal inhibition (IC50) in test [1] of more than 1000 nM. Besides, the Ki in test [2], in test [3], in test [4], in test [5] and in test [6] was more than 3000 nM throughout.
The compound `CCOC(=O)c1[nH]cc2nc3ccc(OC)cc3c-2c1COC` showed an IC50 in test [1] of 1 nM. Further, the Ki in test [2] was more than 10000 nM; in test [3] it was 4 nM; in test [4] it was 0.14 nM; in test [5], 1.72 nM; in test [6] it was 1.19 nM.
The compound `CCCOc1[nH]cc2nc3ccc(OCc4ccccc4)cc3c-2c1COC` yielded an IC50 in test [1] of 63.8 nM.
On the same count and under the same terms, under `COCc1c(/N=C(/S)OC)[nH]cc2nc3ccc(OCc4ccccc4)cc3c1-2` stands 176 nM.
Take `CCCOc1ccc2c(c1)c1c(COC)c(C(=O)OCC)ncc1n2C`: the IC50 in test [1] turned out to be 290 nM.
`CCOc1cc2c(cn1)[nH]c1ccccc12`: the Ki in test [2] was more than 1000 nM; in test [3] it was 868 nM; in test [4], 6.43 nM; in test [7] it was 25.1 nM.
`CCCCCCCCOc1ccc2[nH]c3cnc(C(=O)OCC)c(CC)c3c2c1`: the half-inhibitory concentration (IC50) in test [1] is more than 1000 nM. Moreover, the Ki is more than 30000 nM in test [2], 12700 nM in test [8], 35000 nM in test [5] and 29700 nM in test [6].
`CCOC(=O)c1[nH]cc2nc3ccc(OCc4cccc5ccccc45)cc3c-2c1CC`: the IC50 in test [1] is 13.9 nM. In addition, the Ki in test [2] is more than 10000 nM; in test [3], 270 nM; in test [4] it was 183 nM; in test [5], 300 nM; in test [6] it was 291 nM.
With `CCCOc1ccc2[nH]c3cnc(OCCC)c(COC)c3c2c1`, the IC50 in test [1] amounted to 43.2 nM. Further, the Ki in test [2] was more than 10000 nM; in test [3], 332 nM; in test [4] it was 24.6 nM; in test [5] it was 270 nM; in test [6], 214 nM.
Compound `CCCOc1ccc2[nH]c3cnc(N)c(COC)c3c2c1` displayed an IC50 in test [1] of 697 nM. Moreover, the Ki in test [2] was more than 3000 nM; in test [3] it was 380 nM; in test [4], 45 nM; in test [5], 700 nM; in test [6], 540 nM.
Turning to `CCCOc1ccc2[nH]c3cnc(N=C=S)c(COC)c3c2c1`, the IC50 in test [1] turned out to be 24.7 nM.
The compound `CCCCCCCCOc1ccc2[nH]c3cnc(C(=O)OCC)c(COC)c3c2c1` returned a 50% inhibitory concentration (IC50) in test [1] of 330 nM. Besides, the Ki in test [2] is more than 3000 nM; in test [3] it was more than 3000 nM; in test [4], more than 1000 nM; in test [5], more than 3000 nM; in test [6] it was more than 3000 nM.
In the case of `CCOC(=O)c1[nH]cc2nc3ccc(OCc4cccc5ccccc45)cc3c-2c1COC`, in test [1], the IC50 amounted to 55.5 nM. For the same compound, the Ki in test [2] is more than 1000 nM; in test [3], 323 nM; in test [4] it was 15.4 nM; in test [5], 293 nM.
For the compound `CCOC(=O)c1ncc2c(c1CC)c1cc(OCc3ccccc3)ccc1n2C`, in test [1], the IC50 was more than 5000 nM.
`CCOC(=O)c1ncc2c(c1COC)c1cc(OCc3cccc4ccccc34)ccc1n2C` had an IC50 in test [1] of 730 nM.
In test [1], `COCc1c(N)[nH]cc2nc3ccc(OCc4ccccc4)cc3c1-2` returned a half-inhibitory concentration (IC50) of 271 nM.
In test [1], `COCc1c(N=C=S)[nH]cc2nc3ccc(OCc4ccccc4)cc3c1-2` had an IC50 of 40 nM. For the same compound, the Ki was more than 10000 nM in test [2]; 159 nM in test [3]; 25 nM in test [4]; 58.8 nM in test [5]; 82.6 nM in test [6].
On to `CCCOc1ccc2[nH]c3cnc(C(=O)OCC)c(COC)c3c2c1`, for which the IC50 in test [1] stood at 8.1 nM. In addition, the Ki is 1340 nM in test [2]; 2.4 nM in test [3]; 0.49 nM in test [4]; 2.2 nM in test [5]; 1.21 nM in test [6].
